What is called Ki is the dissociation constant of the complex between target and ligand, obtained from inhibition or displacement. One may read the IC50 as the midpoint of a concentration-inhibition curve. For orientation: pKa means the pH at which an ionisable group is half protonated. Low readings indicate a group that gives up its proton readily, high ones a group that holds its proton tightly. Usually logD stands for lipophilicity at a set pH, counting ionised and neutral species. Higher therefore signals a more lipophilic compound.

In data set [1] the target is T1, Amine oxidase [flavin-containing] A (Homo sapiens, UniProt P21397).
T1 sequence (P21397 whole entry): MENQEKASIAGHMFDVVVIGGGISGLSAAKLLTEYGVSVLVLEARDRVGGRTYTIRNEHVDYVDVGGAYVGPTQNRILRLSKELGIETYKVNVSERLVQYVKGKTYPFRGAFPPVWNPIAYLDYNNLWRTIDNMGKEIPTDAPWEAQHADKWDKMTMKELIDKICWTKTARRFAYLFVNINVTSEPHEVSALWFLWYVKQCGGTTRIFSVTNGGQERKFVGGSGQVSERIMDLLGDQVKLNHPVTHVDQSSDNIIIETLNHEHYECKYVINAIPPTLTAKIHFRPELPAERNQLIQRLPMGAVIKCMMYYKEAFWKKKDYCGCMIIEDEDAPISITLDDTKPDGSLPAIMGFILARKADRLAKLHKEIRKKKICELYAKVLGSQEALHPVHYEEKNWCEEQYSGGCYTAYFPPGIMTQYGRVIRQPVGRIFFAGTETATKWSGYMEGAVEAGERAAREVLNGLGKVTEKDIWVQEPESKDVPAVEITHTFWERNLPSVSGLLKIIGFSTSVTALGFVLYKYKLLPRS
The data set is described as follows: Inhibition of human recombinant MAOA. Summed up:
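Recombinant human mitochondrial MAO A, desalted into 50 mM K phosphate pH 7.2 with 0.8% octyl-glucoside. Enzyme (4.4 µg) preincubated 10 min at 10 °C with varying inhibitor concentrations (DMSO) in substrate-free mix: 50 mM K phosphate pH 7.2, 0.5% reduced Triton X-100, 6% DMSO.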

Data set [2] has as its target T2, Amine oxidase [copper-containing] 3 (Rattus norvegicus, UniProt O08590).
T2 sequence (O08590 whole entry): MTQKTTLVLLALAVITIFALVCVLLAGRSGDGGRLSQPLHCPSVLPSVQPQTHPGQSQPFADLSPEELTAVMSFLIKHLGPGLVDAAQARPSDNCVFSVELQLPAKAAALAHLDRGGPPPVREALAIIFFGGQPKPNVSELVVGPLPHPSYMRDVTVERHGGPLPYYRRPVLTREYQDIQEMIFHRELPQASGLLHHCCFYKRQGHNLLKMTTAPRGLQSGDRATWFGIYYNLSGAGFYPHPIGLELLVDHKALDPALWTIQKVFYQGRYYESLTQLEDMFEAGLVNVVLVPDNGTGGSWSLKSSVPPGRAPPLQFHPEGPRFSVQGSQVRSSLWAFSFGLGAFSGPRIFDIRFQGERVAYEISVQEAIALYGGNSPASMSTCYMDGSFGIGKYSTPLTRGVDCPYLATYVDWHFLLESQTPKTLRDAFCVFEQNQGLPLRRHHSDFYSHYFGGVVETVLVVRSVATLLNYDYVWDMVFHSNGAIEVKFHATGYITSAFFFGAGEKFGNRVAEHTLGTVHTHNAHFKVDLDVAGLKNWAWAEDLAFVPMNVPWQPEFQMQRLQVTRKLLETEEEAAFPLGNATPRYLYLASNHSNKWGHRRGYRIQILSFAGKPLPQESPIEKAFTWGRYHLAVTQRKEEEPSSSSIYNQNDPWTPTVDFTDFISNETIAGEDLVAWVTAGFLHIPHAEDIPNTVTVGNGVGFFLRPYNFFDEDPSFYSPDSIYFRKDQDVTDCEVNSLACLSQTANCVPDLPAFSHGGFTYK
The data set is described as follows: Inhibition of rat CAO.

The species named for data set [3] is Homo sapiens. The data set is described as follows: Selectivity for human recombinant MAOA over human recombinant MAOB.
The nature of data set [4]: Inhibition of tyramine oxidase.
For data set [5], the target named is T3, Amine oxidase [flavin-containing] B (Homo sapiens, UniProt P27338).
T3 sequence (P27338 whole entry): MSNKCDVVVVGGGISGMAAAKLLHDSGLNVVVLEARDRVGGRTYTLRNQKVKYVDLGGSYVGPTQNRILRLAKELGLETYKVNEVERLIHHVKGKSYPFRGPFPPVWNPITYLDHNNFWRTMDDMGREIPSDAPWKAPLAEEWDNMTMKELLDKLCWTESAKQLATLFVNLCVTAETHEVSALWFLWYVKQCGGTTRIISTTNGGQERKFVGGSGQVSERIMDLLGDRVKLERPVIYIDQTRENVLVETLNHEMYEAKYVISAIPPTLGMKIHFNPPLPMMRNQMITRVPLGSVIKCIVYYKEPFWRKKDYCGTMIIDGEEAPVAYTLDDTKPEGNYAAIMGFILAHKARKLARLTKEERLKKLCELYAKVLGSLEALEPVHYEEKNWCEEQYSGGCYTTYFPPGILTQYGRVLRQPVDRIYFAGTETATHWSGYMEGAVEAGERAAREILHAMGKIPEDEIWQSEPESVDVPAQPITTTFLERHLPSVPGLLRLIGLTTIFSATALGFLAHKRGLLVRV
Kind of data set: Inhibition of human recombinant MAOB. Summed up: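 Recombinant human mitochondrial MAO B was gel-filtered into 50 mM K phosphate pH 7.2 with 0.8% octyl-glucoside. Enzyme (7.0 µg) was held 10 min at 10 °C with varying inhibitor concentrations (DMSO) in 0.1 M K phosphate pH 7.2, 6% DMSO, without substrate. The reaction was started with 1 mM benzylamine, and benzaldehyde formation was read at 250 nm at 25 °C.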

Data set [6] is described as follows: Dissociation constant, pKa by titrimetric method. Type of data set: physicochemical. Summed up:
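Titration in 0.1 M KNO₃ at 21 °C.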

For data set [7], the species on record is Homo sapiens. The data set is described as follows: Selectivity for human recombinant MAOB over human recombinant MAOA.
Data set [8] is filed under the species Homo sapiens. The data set is described as follows: Selectivity for human recombinant MAOA over human recombinant MAOB.
Data set [9] in a line: Lipophilicity, log D at pH 7.4. It counts as physicochemical. The following applies: buffer.

For `COc1ccc(/C(=C\F)CN)cc1OC`, the Ki in [1] is 231 µM. Also, the midpoint of inhibition in [2], the IC50, lay at 0.006 µM. For the same molecule, the Ratio Ki in the data set listed under Homo sapiens [3] was determined as 100.
With `NC[C@@]1(c2ccccc2)C[C@@H]1F`, the figures for the IC50 in data set [4] and in data set [1] (read-out: IC50) were 12 µM and 320 µM, respectively.
As for `N[C@]1(c2ccccc2)C[C@]1(F)c1ccccc1` (racemic), the figures for the IC50 in data set [5] and in data set [1] (read-out: IC50) were 20 µM and 10 µM, respectively. In [6], the pKa was determined as 5.8. The Ratio IC50 in the data set filed under Homo sapiens [7] amounted to 2.
For the molecule `N[C@@H]1C[C@]1(F)c1ccc(C(F)(F)F)cc1` (relative stereo), the IC50 was found to be 7.1 µM in data set [5] and 76 µM in [1] (read-out: IC50). The Ratio IC50 in the data set filed under Homo sapiens [8] amounted to 10.7. Besides, in [6], the pKa amounted to 6.6. The same molecule came in with a logD in data set [9] of 3.13.
In the same order, the values of `N[C@@H]1C[C@]1(F)c1ccc(F)cc1` (relative stereo) are 10 µM, 270 µM, 27, 6.88 and 2.14.
On to `N[C@H]1C[C@]1(F)c1ccc(F)cc1` (relative stereo), for which the IC50 in [5] was 4.9 µM; in data set [1] (read-out: IC50), 3.6 µM. Moreover, in data set [6], the pKa was found to be 7.31. For the same molecule, the logD in data set [9] came out at 1.6. In the data set filed under Homo sapiens [7], the Ratio IC50 was 1.4.
With `Cc1ccc([C@@]2(F)C[C@H]2N)cc1` (relative stereo), the IC50 in [5] was 30 µM; in [1] (read-out: IC50), 230 µM. Also, the Ratio IC50 in the data set listed under Homo sapiens [8] is 7.7. Further, the pKa in data set [6] was 7.04.
For the molecule `N[C@H]1C[C@]1(F)c1ccccc1` (relative stereo), the 50% inhibitory concentration (IC50) in [5] was 6.4 µM; in data set [1] (read-out: IC50), 12 µM. The Ratio IC50 in the data set filed under Homo sapiens [8] is 2. The logD in [9] was determined as 1.53.
`N[C@@H]1C[C@]1(F)c1ccc(Cl)cc1` (relative stereo): the IC50 in [5] stood at 4.8 µM; in data set [1] (read-out: IC50) it was 89 µM. Further, the Ratio IC50 in the data set filed under Homo sapiens [8] was 18.5. Moreover, the pKa in [6] came out at 6.81. The logD in [9] came to 2.66.
On to `COc1ccc([C@@]2(F)C[C@@H]2N)cc1` (relative stereo), for which the IC50 in data set [5] worked out at 5.1 µM; in data set [1] (read-out: IC50), 14 µM. Besides, the Ratio IC50 in the data set listed under Homo sapiens [8] amounted to 2.8. In data set [6], the pKa amounted to 7.5.
With `N[C@H]1C[C@]1(F)c1ccc(Cl)cc1` (relative stereo), the IC50 in [5] is 3.7 µM; in [1] (read-out: IC50) it was 1.6 µM. Moreover, the pKa in data set [6] was 7.19. In data set [9], this molecule showed a logD of 2.23. Besides, the Ratio IC50 in the data set filed under Homo sapiens [7] amounted to 2.3.
Molecule `N[C@@H]1C[C@@H]1c1ccccc1` (relative stereo) had a pKa in data set [6] of 8.47. In addition, the logD in data set [9] amounted to 1.41.
Turning to `N[C@H]1C[C@]1(F)c1ccc(C(F)(F)F)cc1` (relative stereo), the results for the IC50 in data set [5] and in data set [1] (read-out: IC50) were 5.4 µM and 0.8 µM, respectively. The molecule also yielded a pKa in [6] of 7. The molecule further showed a logD in [9] of 2.66. In addition, the Ratio IC50 in the data set filed under Homo sapiens [7] worked out at 6.8.
With `Cc1ccc([C@@]2(F)C[C@@H]2N)cc1` (relative stereo), the IC50 in data set [5] and in data set [1] (read-out: IC50) was 13 µM in each case. Moreover, the pKa in data set [6] was determined as 7.41. In addition, the logD in data set [9] amounted to 1.83. For the same molecule, the Ratio IC50 in the data set filed under Homo sapiens [7] turned out to be 1.
Consider `COc1ccc([C@@]2(F)C[C@H]2N)cc1` (relative stereo), for which the half-inhibitory concentration (IC50) in data set [5] is 18 µM. Besides, in data set [1] (human), the Activity entry is reported as “Not Active”.
`COc1ccc([C@@]2(F)C[C@@H]2N)cc1OC` (relative stereo): the IC50 in data set [5] was determined as 230 µM; in [1] (read-out: IC50) it was 47 µM. Moreover, the pKa in [6] stood at 7.4. This molecule registered a logD in data set [9] of 0.58. Besides, in the data set listed under Homo sapiens [7], the Ratio IC50 came out at 4.9.
On to `COc1ccc([C@@]2(F)C[C@H]2N)cc1OC` (relative stereo), for which the IC50 was 470 µM in data set [5] and “Not Active” in [1].
For `N[C@@]1(c2ccccc2)C[C@@H]1F` (relative stereo), in the data set filed under Homo sapiens [7], the Ratio IC50 came out at 100.
For the molecule `N[C@@H]1C[C@]1(F)c1ccccc1` (stereo in doubt), the IC50 is 19 µM in data set [5] and 65 µM in data set [1] (read-out: IC50). Further, the Ratio IC50 in the data set filed under Homo sapiens [8] was 3.4. In addition, the logD in data set [9] was 1.78.

The values above are taken from ChEMBL document CHEMBL1155916, “Fluorinated phenylcyclopropylamines. Part 5: Effects of electron-withdrawing or -donating aryl substituents on the inhibition of monoamine oxidases A and B by 2-aryl-2-fluoro-cyclopropylamines” (Bioorg Med Chem, 2008).
